# In ChEMBL document CHEMBL3286150, “Discovery of PF-5190457, a Potent, Selective, and Orally Bioavailable Ghrelin Receptor Inverse Agonist Clinical Candidate” (ACS Med Chem Lett, 2014):
# The source made the active and inactive calls. No cut-off for these calls is given here.
# Columns and labels:
# [1] = target: T1, 5-hydroxytryptamine receptor 2B (Homo sapiens, UniProt P41595); experiment: Inhibition of 5HT2B receptor (unknown origin)
# [2] = Oral absorption in portal vein cannulated rat at 10 mg/kg, po; assay type: ADME, organism-based; parameters: dose 10 mg/kg, route oral; settings: in vivo
# Homo sapiens = organism: Homo sapiens; experiment: Selectivity ratio of pKb for muscarinic M2 receptor (unknown origin) expressed in CHO-K1 CHRM2 beta-arrestin cells to Ki for human ghrelin receptor expressed; assay type: cell-based
# Summary of the method: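 Ratio of the M2 Kb (β-arrestin PathHunter antagonist format, EC80 oxotremorine) over the human ghrelin receptor functional Ki (GTP-γ-S assay).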
# [3] = target: T2, Muscarinic acetylcholine receptor M2 (Homo sapiens) (UniProt P08172); experiment: Antagonist activity at muscarinic M2 receptor (unknown origin) expressed in CHO-K1 CHRM2 beta-arrestin cells assessed as inhibition of oxotremorine S-induced effect after 90 mins; assay type: cell-based
# T2 sequence (whole entry): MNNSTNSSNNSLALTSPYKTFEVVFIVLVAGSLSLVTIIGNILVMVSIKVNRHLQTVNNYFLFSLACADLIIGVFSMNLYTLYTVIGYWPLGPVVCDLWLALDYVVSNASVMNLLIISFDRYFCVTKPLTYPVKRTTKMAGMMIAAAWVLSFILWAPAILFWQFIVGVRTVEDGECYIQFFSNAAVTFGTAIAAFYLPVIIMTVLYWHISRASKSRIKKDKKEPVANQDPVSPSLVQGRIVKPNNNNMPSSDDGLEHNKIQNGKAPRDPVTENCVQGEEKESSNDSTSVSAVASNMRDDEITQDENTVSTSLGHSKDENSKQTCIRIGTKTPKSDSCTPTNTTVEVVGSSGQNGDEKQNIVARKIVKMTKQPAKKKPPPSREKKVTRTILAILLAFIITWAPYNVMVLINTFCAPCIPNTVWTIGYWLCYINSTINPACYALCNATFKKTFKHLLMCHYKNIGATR
# Summary of the method: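 Antagonist mode in a β-arrestin PathHunter format. Kb was determined in the presence of an EC80 concentration of the agonist oxotremorine.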
# [4] = target: T1, 5-hydroxytryptamine receptor 2B; experiment: Antagonist activity at 5HT2B receptor (unknown origin)
# [5] = Apparent permeability of the compound in MDCK2 cells; assay type: ADME, cell-based, Canis lupus familiaris, MDCK-II; settings: dog, mdck
# Summary of the method: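 Passive permeability (Papp, 10–6 cm/s) measured in low-efflux MDCKII cells.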
# [6] = target: Voltage-gated inwardly rectifying potassium channel KCNH2 (Homo sapiens, UniProt Q12809); experiment: Inhibition of human ERG
# Voltage-gated inwardly rectifying potassium channel KCNH2, sequence (Q12809 whole entry): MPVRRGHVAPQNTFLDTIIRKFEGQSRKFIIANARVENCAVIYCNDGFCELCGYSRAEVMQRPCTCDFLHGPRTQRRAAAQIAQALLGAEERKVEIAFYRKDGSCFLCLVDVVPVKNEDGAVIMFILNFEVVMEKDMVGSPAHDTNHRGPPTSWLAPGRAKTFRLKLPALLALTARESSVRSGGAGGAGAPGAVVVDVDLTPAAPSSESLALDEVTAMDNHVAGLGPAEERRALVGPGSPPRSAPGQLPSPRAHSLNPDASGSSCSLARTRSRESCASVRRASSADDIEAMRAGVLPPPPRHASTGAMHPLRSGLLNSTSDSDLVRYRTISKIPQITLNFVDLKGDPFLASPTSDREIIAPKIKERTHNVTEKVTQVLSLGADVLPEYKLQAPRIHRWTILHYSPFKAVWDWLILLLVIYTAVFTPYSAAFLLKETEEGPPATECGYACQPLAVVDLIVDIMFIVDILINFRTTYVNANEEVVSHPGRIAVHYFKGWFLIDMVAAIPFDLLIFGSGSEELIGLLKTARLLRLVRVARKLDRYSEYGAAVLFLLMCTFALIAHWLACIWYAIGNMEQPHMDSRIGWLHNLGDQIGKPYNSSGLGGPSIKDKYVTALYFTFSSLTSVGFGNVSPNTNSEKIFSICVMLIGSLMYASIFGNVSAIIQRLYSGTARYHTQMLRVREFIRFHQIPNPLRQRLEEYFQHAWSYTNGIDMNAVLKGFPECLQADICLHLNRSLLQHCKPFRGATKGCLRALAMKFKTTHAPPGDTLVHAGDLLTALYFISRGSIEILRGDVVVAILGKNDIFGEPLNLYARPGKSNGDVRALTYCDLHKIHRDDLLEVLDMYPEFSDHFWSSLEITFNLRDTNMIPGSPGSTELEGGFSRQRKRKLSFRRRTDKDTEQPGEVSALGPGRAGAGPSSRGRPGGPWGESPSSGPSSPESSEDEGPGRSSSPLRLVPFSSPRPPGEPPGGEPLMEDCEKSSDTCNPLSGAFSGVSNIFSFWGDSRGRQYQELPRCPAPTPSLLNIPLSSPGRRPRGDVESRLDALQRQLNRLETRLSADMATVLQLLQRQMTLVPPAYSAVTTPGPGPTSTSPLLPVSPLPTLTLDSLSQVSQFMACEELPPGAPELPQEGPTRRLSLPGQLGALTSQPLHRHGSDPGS
# [7] = Apparent intrinsic clearance in human liver microsomes; assay type: ADME; settings: read-out: CLH
# Summary of the method: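 Apparent intrinsic clearance in human liver microsomes, expressed as mL/min/kg. Values are uncorrected for fraction unbound.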
# MDCK = experiment: Efflux ratio of permeability from basolateral to apical over apical to basolateral side in MDCK cells expressing human MDR1; settings: dog
# [8] = target: T3, Growth hormone secretagogue receptor type 1 (Homo sapiens, UniProt Q92847); experiment: Displacement of [125I]ghrelin from human ghrelin receptor expressed in HEK293 cells after 8 hrs by scintillation proximity assay; assay type: cell-based
# T3 sequence (Q92847 whole entry): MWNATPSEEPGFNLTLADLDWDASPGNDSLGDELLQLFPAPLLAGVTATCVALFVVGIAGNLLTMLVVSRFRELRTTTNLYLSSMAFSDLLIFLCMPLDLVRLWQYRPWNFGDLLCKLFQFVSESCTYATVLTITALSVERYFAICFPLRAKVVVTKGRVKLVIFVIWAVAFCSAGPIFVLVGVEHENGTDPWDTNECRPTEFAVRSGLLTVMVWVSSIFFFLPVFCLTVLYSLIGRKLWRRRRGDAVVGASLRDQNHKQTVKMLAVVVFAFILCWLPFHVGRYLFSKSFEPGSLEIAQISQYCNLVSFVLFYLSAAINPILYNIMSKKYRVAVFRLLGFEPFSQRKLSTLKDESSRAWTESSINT
# Summary of the method: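 Human ghrelin receptor binding measured by scintillation proximity assay. Values are geometric means of at least 3 measurements, unless noted otherwise.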
# [9] = target: T3, Growth hormone secretagogue receptor type 1; experiment: Inverse agonist activity at human ghrelin receptor expressed in HEK293 cells assessed as inhibition of ghrelin-induced europium-labeled GTP-gamma-S binding by DELFIA; assay type: cell-based
# Summary of the method: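 GTP-γ-S functional assay run in agonist/antagonist/inverse-agonist mode. Minimum percent effect is reported, with negative values denoting inverse agonism. Values are geometric means ± standard error of ≥3 measurements unless noted.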
# [10] = target: T1, 5-hydroxytryptamine receptor 2B; experiment: Agonist activity at 5HT2B receptor (unknown origin)
# [11] = target: T4, D(4) dopamine receptor (Homo sapiens) (UniProt P21917); experiment: Activity at dopamine D4 receptor (unknown origin) at 10 uM
# T4 sequence (whole entry): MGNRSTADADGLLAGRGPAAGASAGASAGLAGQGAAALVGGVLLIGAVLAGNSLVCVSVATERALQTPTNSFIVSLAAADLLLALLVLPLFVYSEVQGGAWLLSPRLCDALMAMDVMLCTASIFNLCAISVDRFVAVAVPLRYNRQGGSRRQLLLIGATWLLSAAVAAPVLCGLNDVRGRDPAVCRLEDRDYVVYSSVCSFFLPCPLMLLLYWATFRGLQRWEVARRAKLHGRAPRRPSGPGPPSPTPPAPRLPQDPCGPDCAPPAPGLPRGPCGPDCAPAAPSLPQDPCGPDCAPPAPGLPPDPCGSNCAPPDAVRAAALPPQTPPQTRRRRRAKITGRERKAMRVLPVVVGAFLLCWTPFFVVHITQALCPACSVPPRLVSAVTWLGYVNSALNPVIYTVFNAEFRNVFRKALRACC
# [12] = target: D(2) dopamine receptor (Homo sapiens) (UniProt P14416); experiment: Activity at dopamine D2S receptor (unknown origin) at 10 uM
# D(2) dopamine receptor (Homo sapiens), sequence (P14416 whole entry): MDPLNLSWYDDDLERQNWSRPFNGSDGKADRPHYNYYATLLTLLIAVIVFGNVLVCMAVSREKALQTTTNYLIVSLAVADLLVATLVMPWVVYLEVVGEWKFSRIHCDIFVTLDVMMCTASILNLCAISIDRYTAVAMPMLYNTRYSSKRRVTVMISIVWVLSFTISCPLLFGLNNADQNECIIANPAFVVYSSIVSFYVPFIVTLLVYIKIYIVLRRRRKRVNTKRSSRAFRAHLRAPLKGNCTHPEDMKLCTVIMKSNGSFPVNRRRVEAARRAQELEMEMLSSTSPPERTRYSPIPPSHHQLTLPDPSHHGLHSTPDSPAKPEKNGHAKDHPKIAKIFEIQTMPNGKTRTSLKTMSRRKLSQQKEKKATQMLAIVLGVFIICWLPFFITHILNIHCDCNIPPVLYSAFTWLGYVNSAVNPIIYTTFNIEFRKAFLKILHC
# [13] = target: Histamine H1 receptor (Homo sapiens) (UniProt P35367); experiment: Activity at histamine H1 receptor (unknown origin) at 10 uM
# Histamine H1 receptor (Homo sapiens), sequence (P35367 whole entry): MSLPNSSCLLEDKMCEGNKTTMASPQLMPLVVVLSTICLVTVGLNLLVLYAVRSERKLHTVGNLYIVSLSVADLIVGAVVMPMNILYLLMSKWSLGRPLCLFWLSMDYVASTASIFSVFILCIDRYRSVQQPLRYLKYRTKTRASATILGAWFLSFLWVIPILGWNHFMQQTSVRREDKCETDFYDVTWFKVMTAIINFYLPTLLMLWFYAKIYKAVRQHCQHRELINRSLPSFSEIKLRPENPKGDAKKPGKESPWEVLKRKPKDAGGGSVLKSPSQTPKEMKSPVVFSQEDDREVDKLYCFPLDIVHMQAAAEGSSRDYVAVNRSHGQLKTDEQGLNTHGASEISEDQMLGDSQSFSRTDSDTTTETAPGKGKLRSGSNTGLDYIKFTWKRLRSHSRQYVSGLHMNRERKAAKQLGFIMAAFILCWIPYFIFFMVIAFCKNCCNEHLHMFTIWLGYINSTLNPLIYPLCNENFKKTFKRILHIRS
# [14] = target: D(3) dopamine receptor (Homo sapiens) (UniProt P35462); experiment: Activity at dopamine D3 receptor (unknown origin) at 10 uM
# D(3) dopamine receptor (Homo sapiens), sequence (P35462 whole entry): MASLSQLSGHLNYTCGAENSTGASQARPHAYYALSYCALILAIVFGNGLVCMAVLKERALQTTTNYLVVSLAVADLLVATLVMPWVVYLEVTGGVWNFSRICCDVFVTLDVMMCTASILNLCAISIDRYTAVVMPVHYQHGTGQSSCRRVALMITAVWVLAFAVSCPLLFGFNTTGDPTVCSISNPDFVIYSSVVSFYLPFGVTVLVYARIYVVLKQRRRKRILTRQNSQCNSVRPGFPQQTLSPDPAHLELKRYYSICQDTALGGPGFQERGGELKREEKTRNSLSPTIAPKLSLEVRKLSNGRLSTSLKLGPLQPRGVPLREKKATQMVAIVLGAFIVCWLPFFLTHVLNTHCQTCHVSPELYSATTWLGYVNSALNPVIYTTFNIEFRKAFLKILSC
# [15] = target: T5, Alpha-2C adrenergic receptor (Homo sapiens) (UniProt P18825); experiment: Activity at adrenergic alpha2C receptor (unknown origin) at 10 uM
# T5 sequence (whole entry): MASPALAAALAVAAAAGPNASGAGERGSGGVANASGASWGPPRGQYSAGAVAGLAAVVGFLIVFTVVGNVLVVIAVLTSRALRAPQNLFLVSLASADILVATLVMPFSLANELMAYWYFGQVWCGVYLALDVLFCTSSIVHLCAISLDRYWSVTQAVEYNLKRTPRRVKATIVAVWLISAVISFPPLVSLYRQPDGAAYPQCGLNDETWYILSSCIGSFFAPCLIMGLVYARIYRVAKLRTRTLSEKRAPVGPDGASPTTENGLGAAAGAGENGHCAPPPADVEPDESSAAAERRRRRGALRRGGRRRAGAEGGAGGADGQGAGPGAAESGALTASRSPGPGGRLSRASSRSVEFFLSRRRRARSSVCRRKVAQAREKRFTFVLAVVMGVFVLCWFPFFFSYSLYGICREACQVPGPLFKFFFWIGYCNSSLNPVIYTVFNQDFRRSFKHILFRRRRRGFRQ
# [16] = target: T6, Alpha-2A adrenergic receptor (Homo sapiens) (UniProt P08913); experiment: Activity at adrenergic alpha2A receptor (unknown origin) at 10 uM
# T6 sequence (whole entry): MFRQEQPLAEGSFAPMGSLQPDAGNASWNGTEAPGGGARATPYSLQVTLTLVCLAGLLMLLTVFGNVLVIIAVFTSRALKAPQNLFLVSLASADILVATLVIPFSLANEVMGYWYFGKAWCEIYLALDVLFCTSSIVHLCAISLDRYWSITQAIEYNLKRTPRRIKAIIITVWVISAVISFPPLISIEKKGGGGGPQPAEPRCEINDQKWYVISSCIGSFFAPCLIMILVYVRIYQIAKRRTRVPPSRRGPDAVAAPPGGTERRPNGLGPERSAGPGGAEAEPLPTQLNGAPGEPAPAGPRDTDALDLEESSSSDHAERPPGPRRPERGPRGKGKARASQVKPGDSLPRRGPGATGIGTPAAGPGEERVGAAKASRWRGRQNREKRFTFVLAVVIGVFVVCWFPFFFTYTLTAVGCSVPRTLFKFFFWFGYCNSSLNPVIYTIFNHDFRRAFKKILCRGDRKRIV
# T1 sequence (P41595 whole entry): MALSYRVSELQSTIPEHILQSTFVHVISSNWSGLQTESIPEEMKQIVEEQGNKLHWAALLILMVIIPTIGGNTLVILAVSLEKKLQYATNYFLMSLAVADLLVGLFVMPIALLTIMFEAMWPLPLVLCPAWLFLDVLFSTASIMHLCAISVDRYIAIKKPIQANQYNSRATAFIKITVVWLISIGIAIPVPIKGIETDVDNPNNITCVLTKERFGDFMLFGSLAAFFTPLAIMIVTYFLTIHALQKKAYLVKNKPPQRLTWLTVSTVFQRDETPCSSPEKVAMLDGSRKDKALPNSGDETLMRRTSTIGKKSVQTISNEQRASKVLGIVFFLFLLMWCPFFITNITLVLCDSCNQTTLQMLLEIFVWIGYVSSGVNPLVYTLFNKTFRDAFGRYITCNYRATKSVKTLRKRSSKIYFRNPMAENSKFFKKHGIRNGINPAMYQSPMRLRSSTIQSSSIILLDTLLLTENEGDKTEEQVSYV
Structure (SMILES),pKb [3],Papp [5] [×10⁻⁶ cm/s],CLint scaled [7] [mL/min/kg],Ratio (MDCK),Ki [9] [nM],Ratio (Homo sapiens),further results
COc1ccc(CC(=O)N2CCC3(CC2)CN([C@@H]2CCc4cc(-c5ncccn5)ccc42)C3)cc1,5.94,–,–,–,–,–,Activity [11]: Active; Activity [12]: Active; Activity [13]: Active; Activity [14]: Active; Activity [15]: Active; Activity [16]: Active
COc1ccc(CC(=O)N2CCC3(CC2)CN([C@@H]2CCc4cc(-c5ccncn5)ccc42)C3)nc1,6.08,15,82,5.4,–,–,–
COc1ccc(CC(=O)N2CCC3(CC2)CN([C@@H]2CCc4cc(-c5cc(C)ncn5)ccc42)C3)nc1,5.66,–,–,–,–,–,–
COc1ccc(CC(=O)N2CCC3(CC2)CN([C@@H]2CCc4cc(-c5ncccn5)ccc42)C3)nc1,6.18,–,–,–,25.1,–,–

# The next lines start with results.
pKb [3],Papp [5] [×10⁻⁶ cm/s],CLint scaled [7] [mL/min/kg],Ratio (MDCK),Ki [9] [nM],Structure (SMILES),Ratio (Homo sapiens),further results
5.71,5,21,7.2,6.61,Cc1cc(-c2ccc3c(c2)CC[C@H]3N2CC3(CCN(C(=O)Cc4cn5cc(C)sc5n4)CC3)C2)ncn1 [PF-5190457],266,IC50 [1]: 3700 nM; Fa [2]: 100%; inhibition [4]: inactive; IC50 [6]: 6900 nM; Ki [8]: 6.61 nM; Activity [10]: inactive
6.48,–,–,> 18.2,–,Cc1cn2cc(CC(=O)N3CCC4(CC3)CN([C@@H]3CCc5cc(-c6ccc(C(N)=O)nc6)ccc53)C4)nc2s1,–,–
6.09,10,17,3.7,50.1,COc1ccc(CC(=O)N2CCC3(CC2)CN([C@@H]2CCc4cc(-c5nccc(C)n5)ccc42)C3)nc1,20,–
5.86,–,–,–,85.1,COc1ccc(CC(=O)N2CCC3(CC2)CN([C@@H]2CCc4cc(-c5ncc(C)cn5)ccc42)C3)nc1,–,–
6.41,11,18,5.4,6.61,Cc1cn2cc(CC(=O)N3CCC4(CC3)CN([C@@H]3CCc5cc(-c6ncccn6)ccc53)C4)nc2s1,47,Ki [8]: 4.57 nM
